Measurements: ChEMBL document CHEMBL1154417, “In vitro antiviral activity of the novel, tyrosyl-based human immunodeficiency virus (HIV) type 1 protease inhibitor brecanavir (GW640385) in combination with other antiretrovirals and against a panel of protease inhibitor-resistant HIV” (Antimicrob Agents Chemother, 2007)
The source made the active and inactive calls. No cut-off for these calls is given here.

How the values were obtained:
[1] = test system: Human immunodeficiency virus 1; assay: Antiviral activity against HIV1 BaL in human PBMC assessed as blockade of reverse transcriptase activity; type: functional, organism-based; conditions: Human immunodeficiency virus 1, BaL
How it was run: (§1)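 PHA-stimulated PBMCs, 8 × 10^6 cells/ml in RPMI with 20% FBS and 10% IL-2, preincubated 1 h at 37°C with compound serially diluted fourfold. Then infected with virus premixed with compound (IIIB for line 2, Ba-L for line 3). After 7 days, RT activity measured in supernatant. EC50 from mean percent inhibition; n = 3 for IIIB, 8 for Ba-L.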

[2] = test system: Human immunodeficiency virus 1; assay: Ratio of EC50 for HIV1 drug resistant mutant isolates from protease inhibitor treated HIV patient to EC50 for drug sensitive HIV1 NL4-3; type: functional
How it was run: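 Recombinant virus assay with clinical isolates from PI-experienced patients (94 isolates). Fold change is the EC50 against each isolate over the EC50 against reference wild-type HIV-1 NL4-3.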

[3] = test system: Human immunodeficiency virus 1; assay: Antiviral activity against HIV1 drug resistant mutant isolates from protease inhibitor treated HIV patient; type: functional, organism-based
Protease [4] = molecular target: T1, Protease (Human immunodeficiency virus 1, UniProt Q9YQ12); assay: Inhibition of HIV1 protease
T1 sequence (Q9YQ12 whole entry): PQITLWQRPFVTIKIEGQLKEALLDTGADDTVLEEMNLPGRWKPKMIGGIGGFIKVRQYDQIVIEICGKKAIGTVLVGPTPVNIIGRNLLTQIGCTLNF
How it was run: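 Ki derived either from a continuous fluorescence activity assay of HIV-1 protease or from the ratio of the dissociation first-order rate constant to the bimolecular association rate constant for enzyme–inhibitor binding.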

[5] = test system: Human immunodeficiency virus 1; assay: Antiviral activity against HIV1 NL4-3; type: functional, organism-based; conditions: Human immunodeficiency virus 1, NL4-3
Protease [6] = molecular target: T1, Protease; assay: Inhibition of HIV1 protease by fluorescent peptide substrate based assay
How it was run: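 HIV-1 protease Ki from a continuous fluorescence activity assay using a fluorescent peptide substrate. Alternatively, Ki was calculated from the association and dissociation rate constants of the enzyme-inhibitor complex.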

[7] = test system: Human immunodeficiency virus 1; assay: Antiviral activity against HIV1 HXB2 in human MT4 cells assessed as inhibition of viral-induced viral cytopathic effect in presence of 10% fetal bovine serum and 10% human serum by MTS assay; type: functional, organism-based; conditions: Human immunodeficiency virus 1, HXB2, MT4
How it was run: (§2)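 MT-4 cells batch-infected with HIV-1 HXB2 at MOI 0.0001 for 1 h at 37°C. Cells then plated at 4 × 10^4 per well onto serially diluted compound in medium containing 10% or 40% FBS, or 10–40% human serum. After 5 days, EC50 from MTS viability.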

[8] = test system: Human immunodeficiency virus 1; assay: Antiviral activity against HIV1 HXB2 in human MT4 cells assessed as inhibition of viral-induced viral cytopathic effect in presence of 40% fetal bovine serum by MTS assay; type: functional, organism-based; conditions: Human immunodeficiency virus 1, HXB2, MT4; how it was run: as §2
[9] = test system: Human immunodeficiency virus 1; assay: Antiviral activity against HIV1 HXB2 in human MT4 cells assessed as inhibition of viral-induced viral cytopathic effect in presence of 10% fetal bovine serum and 20% human serum by MTS assay; type: functional, organism-based; conditions: Human immunodeficiency virus 1, HXB2, MT4; how it was run: as §2
[10] = test system: Human immunodeficiency virus 1; assay: Antiviral activity against HIV1 HXB2 in human MT4 cells assessed as inhibition of viral-induced viral cytopathic effect in presence of 10% fetal bovine serum by MTS assay; type: functional, organism-based; conditions: Human immunodeficiency virus 1, HXB2, MT4; how it was run: as §2
[11] = test system: Human immunodeficiency virus 1; assay: Antiviral activity against HIV1 HXB2 in human MT4 cells assessed as inhibition of viral-induced viral cytopathic effect in presence of 10% fetal bovine serum and 30% human serum by MTS assay; type: functional, organism-based; conditions: Human immunodeficiency virus 1, HXB2, MT4; how it was run: as §2
[12] = test system: Human immunodeficiency virus 1; assay: Antiviral activity against HIV1 HXB2 in human MT4 cells assessed as inhibition of viral-induced viral cytopathic effect in presence of 10% fetal bovine serum and 40% human serum by MTS assay; type: functional, organism-based; conditions: Human immunodeficiency virus 1, HXB2, MT4; how it was run: as §2
[13] = test system: Human immunodeficiency virus 1; assay: Ratio of EC50 for HIV1 HXB2 in presence of 10% human serum to EC50 for HIV1 HXB2 in presence of 10% fetal bovine serum; type: functional; how it was run: as §2
[14] = test system: Human immunodeficiency virus 1; assay: Ratio of EC50 for HIV1 HXB2 in presence of 40% human serum to EC50 for HIV1 HXB2 in presence of 10% fetal bovine serum; type: functional; how it was run: as §2
[15] = test system: Human immunodeficiency virus 1; assay: Ratio of EC50 for HIV1 HXB2 in presence of 20% human serum to EC50 for HIV1 HXB2 in presence of 10% fetal bovine serum; type: functional; how it was run: as §2
[16] = test system: Human immunodeficiency virus 1; assay: Ratio of EC50 for HIV1 HXB2 in presence of 30% human serum to EC50 for HIV1 HXB2 in presence of 10% fetal bovine serum; type: functional; how it was run: as §2
[17] = test system: Human immunodeficiency virus 1; assay: Antiviral activity against HIV1 3B in human MT4 cells assessed as inhibition of viral-induced viral cytopathic effect by MTS assay; type: functional, organism-based; conditions: Human immunodeficiency virus 1, 3B
How it was run: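 MT-4 cells in RPMI 1640 with 20% FBS, 20% IL-2 and gentamicin, 5 × 10^5 cells/ml, infected with HIV-1 IIIB at 100 TCID50 per well for 1 h at 37°C. Cells diluted sixfold onto serially diluted compound and incubated 5 days. Cytopathic effect read by MTS staining at OD 492 nm. EC50 by Hill-equation curve fit; n = 8.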

[18] = test system: Human immunodeficiency virus 1; assay: Antiviral activity against HIV1 HXB2 in human HeLa cells up to 50 uM by HeLa-CD4 MAGI assay; type: functional, organism-based
How it was run: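 HeLa-CD4-LTR-β-gal cells grown in DMEM with 10% FBS and infected with HIV-1 HXB2 for a single round of infection. Read-out is β-galactosidase activity. Tested up to the solubility limit (about 50 μM). EC50 from 2 determinations.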

[19] = test system: Human immunodeficiency virus 1; assay: Antiviral activity against HIV1 HXB2 in human MT4 cells assessed as inhibition of viral-induced viral cytopathic effect by MTS assay; type: functional, organism-based; conditions: Human immunodeficiency virus 1, HXB2, MT4; how it was run: as §2
[20] = test system: Human immunodeficiency virus 1; assay: Antiviral activity against HIV1 HXB2 in human HeLa cells by HeLa-CD4 MAGI assay; type: functional, organism-based; conditions: Human immunodeficiency virus 1, HXB2, HeLa
How it was run: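 HeLa-CD4-LTR-β-gal cells kept in DMEM with 10% FBS and infected with HIV-1 HXB2 in a single-round assay. Read-out is β-galactosidase activity; n = 2; tested up to about 50 μM, the solubility limit.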

[21] = test system: Human immunodeficiency virus 1; assay: Antiviral activity against HIV1 3B in human PBMC assessed as blockade of reverse transcriptase activity; type: functional, organism-based; conditions: Human immunodeficiency virus 1, 3B; how it was run: as §1
[22] = Cytotoxicity against human MOLT4 cells; type: cell-based, MOLT-4; conditions: read-out: CCIC50
How it was run: (§3)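 Uninfected B- and T-cell lines were exposed to serially diluted compound up to a highest concentration of 25 μM. The cell culture 50% inhibitory concentration (CCIC50) was determined.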

[23] = Selectivity index, ratio of CCIC50 for human MT4 cells to IC50 for HIV1 3B; type: functional
[24] = Protein binding in human plasma; type: ADME, cell-free; conditions: read-out: PPB (converted)
[25] = Cytotoxicity against human U937 cells; type: cell-based, U-937
[26] = Cytotoxicity against human IM9 cells; type: cell-based, IM-9; conditions: read-out: CCIC50; how it was run: as §3
[27] = Cytotoxicity against human MT4 cells; type: cell-based; conditions: read-out: CCIC50
How it was run: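 Mock-infected MT-4 cells run in parallel with the HIV-1 IIIB antiviral assay, in RPMI 1640 with FBS, IL-2 and gentamicin. Incubated 5 days at 37°C, 5% CO2, then MTS viability read at OD 492 nm. Highest concentration tested 25 μM. Reported as CCIC50.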

[28] = test system: Human immunodeficiency virus 1; assay: Ratio of EC50 for HIV1 HXB2 in presence of 40 mg/ml HSA and 1 mg/ml alpha1-acid glycoprotein to EC50 for HIV1 HXB2; type: functional
How it was run: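 Same MT-4/HXB2 batch-infection format (MOI 0.0001, 1 h, 4 × 10^4 cells/well, 5-day MTS read-out), run with 40 mg/ml human serum albumin plus 1 mg/ml α1-acid glycoprotein.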

[29] = test system: Human immunodeficiency virus 1; assay: Ratio of EC50 for HIV1 HXB2 in presence of 40% fetal bovine serum to EC50 for HIV1 HXB2 in presence of 10% fetal bovine serum; type: functional; how it was run: as §2

SMILES	EC50 [1] [nM]	Ratio EC50 [2]	EC50 [3] [nM]	EC50 [5] [nM]	EC50 [7] [nM]	EC50 [9] [nM]	EC50 [10] [nM]	EC50 [11] [nM]	EC50 [12] [nM]	also measured
CC(C)CN(C[C@@H](O)[C@H](Cc1ccccc1)NC(=O)O[C@H]1CCOC1)S(=O)(=O)c1ccc(N)cc1	57	13.7	190	15.3						Ki (Protease [4]): 0.036 nM; Ki (Protease [6]): 0.057 nM
CC(C)CN(C[C@@H](O)[C@H](Cc1ccccc1)NC(=O)O[C@H]1CO[C@H]2OCC[C@H]21)S(=O)(=O)c1ccc(N)cc1	2.8		4.6	0.78	11	15	5.6	19	22	EC50 [8]: 11 nM
CCC[C@@]1(CCc2ccccc2)CC(O)=C([C@H](CC)c2cccc(NS(=O)(=O)c3ccc(C(F)(F)F)cn3)c2)C(=O)O1	304	2.4	190	76.2	310	507	40.9	580	660	Ratio EC50 [13]: 7.7; Ratio EC50 [14]: 16; Ratio EC50 [15]: 12.4; Ratio EC50 [16]: 14.1; Ki (Protease [6]): 0.008 nM
CC(C)(C)NC(=O)[C@@H]1CN(Cc2cccnc2)CCN1C[C@@H](O)C[C@@H](Cc1ccccc1)C(=O)N[C@H]1c2ccccc2C[C@H]1O.O		26	220	9.8						
Cc1c(O)cccc1C(=O)N[C@@H](CSc1ccccc1)[C@H](O)CN1C[C@H]2CCCC[C@H]2C[C@H]1C(=O)NC(C)(C)C	36									
COC(=O)N[C@H](C(=O)N[C@@H](Cc1ccccc1)[C@@H](O)CN(Cc1ccc(-c2ccccn2)cc1)NC(=O)[C@@H](NC(=O)OC)C(C)(C)C)C(C)(C)C [ATAZANAVIR]	4.4	26	47	1.7						
Cc1nc(COc2ccc(C[C@H](NC(=O)O[C@H]3CO[C@H]4OCC[C@H]43)[C@H](O)CN(CC(C)C)S(=O)(=O)c3ccc4c(c3)OCO4)cc2)cs1 [BRECANAVIR]	0.42	6.6	0.88	0.18	1.4	2.2	0.7	2.6	3.8	EC50 [17]: 0.44 nM; Activity [18]: inactive; EC50 [8]: 1.1 nM; EC50 [19]: 0.53 nM; Ratio EC50 [13]: 1.9; EC50 [20]: > 90000 nM; Ratio EC50 [14]: 5.2; EC50 [21]: 0.2 nM; CC50 [22]: > 25000 nM; Ratio [23]: >55000; fraction unbound [24]: 0.02; CC50 [25]: > 25000 nM; CC50 [26]: > 25000 nM; CC50 [27]: > 25000 nM; Ratio EC50 [15]: 2.2; Ratio EC50 [16]: 3.6; Ratio EC50 [28]: 8.2; Ratio EC50 [29]: 1.6
Cc1cccc(C)c1OCC(=O)N[C@@H](Cc1ccccc1)[C@@H](O)C[C@H](Cc1ccccc1)NC(=O)[C@H](C(C)C)N1CCCNC1=O [LOPINAVIR]		43	230	4.4						
